# Platelet DG rel: inhibitors of platelet dense granule secretion, primary screen, cell-based, MLPCN, human platelets | human platelet-rich plasma, SFLLRN dense granule ATP release, luminescence | inhibition, %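 (compounds screened at 7.5 µM in platelet-rich plasma)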 | 300,000 tested, 0.22% active | AID 1663, 2009;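 active = mean replicate score, as percent of positive control, at or above 50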
# PPC-1+TRAIL kill: compounds killing PPC-1 cancer cells with TRAIL present, primary screen, TRAIL potentiator project, ATPLite luminescence, uHTS; cell killing (% activity), % at 4 µM or 5 µM; PPC-1 cells + TRAIL, ATPLite viability luminescence; 220,000 tested, 0.41% active;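 active = cell killing above 50% in the first pass at 4 µM, then a duplicate retest at 5 µM averaging 50% or more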;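 note: plate controls were cells with TRAIL plus DMSO for no effect and medium-only wells lacking cells for full effect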
# FLuc inhib CS: firefly luciferase enzyme inhibitors, primary screen, artefact control for luciferase-based inhibitor screens, biochemical, luminescence, ATPLite; Luciferin 4-monooxygenase (Photinus pyralis), P08659; 10 min; inhibition, % at 10 µM; 200,000 tested, 1.5% active; AID 1006, 2008;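 active = inhibition above about 50% when tested at 10 µM, limit read from the data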
# Target sequence (P08659 whole entry, looked up): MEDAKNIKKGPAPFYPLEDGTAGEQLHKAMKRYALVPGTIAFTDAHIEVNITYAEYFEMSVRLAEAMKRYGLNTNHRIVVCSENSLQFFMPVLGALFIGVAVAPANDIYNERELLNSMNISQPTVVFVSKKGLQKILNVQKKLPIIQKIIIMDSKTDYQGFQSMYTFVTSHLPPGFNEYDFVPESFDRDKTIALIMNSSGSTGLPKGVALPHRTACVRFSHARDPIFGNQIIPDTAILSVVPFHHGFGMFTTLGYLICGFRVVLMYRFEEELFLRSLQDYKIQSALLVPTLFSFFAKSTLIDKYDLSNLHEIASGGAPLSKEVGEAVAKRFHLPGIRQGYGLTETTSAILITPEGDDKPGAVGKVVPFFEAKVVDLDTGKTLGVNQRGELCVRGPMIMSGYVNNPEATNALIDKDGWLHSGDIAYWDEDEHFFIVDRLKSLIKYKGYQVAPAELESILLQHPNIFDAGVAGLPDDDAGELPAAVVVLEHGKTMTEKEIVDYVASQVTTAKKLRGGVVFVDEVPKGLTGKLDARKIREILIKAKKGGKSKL
# FLuc act counter: FLuc activators, initial screening, artefact control for FLuc-dependent activation tests, biochemical, ATPlite luminescence; Luciferin 4-monooxygenase (Photinus pyralis), P08659; ATPlite luciferase biochemical, 10 min; 0 = ATP-free wells, 1 = DMSO control; activation factor at 10 µM; 200,000 tested, under 10 active; AID 1027, 2008;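 active = luciferase activation factor, scaled between plate controls, of at least 2 with compound at 10 µM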
#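 Assay system: Luciferase/luciferin detection reagent, cell-free biochemical luciferase assay / Read-out: luciferase activation / Benchmarks: No-ATP low control, compound-free enzyme-plus-ATP high control / Medium: PBS buffer for ATP / Detection: luminescence measurement of luciferase light output / Schedule: 10 min at ambient temperature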
# C8 TRAIL sens: viability loss with TRAIL in NB7+C8 cells, primary screen, TRAIL sensitizer project, cell-based, ATPlite luminescence. 360,000 tested, 1% active. inhibition (viability loss, TRAIL sensitization), % at 10 µM;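 active = compounds causing at least 50% loss of cell viability in the single-dose screen, relative to plate controls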
# PPC1 cytotox: cytotoxicity in PPC-1 cells, confirmation, cytotoxicity control for TRAIL apoptosis potentiator project, cell-based, ATP content luminescence. shares compounds with PPC-1+TRAIL kill. 1,200 tested, 50% active. PPC-1 viability, ATPlite luminescence, overnight. cytotoxicity, % at 5 µM. AID 1447, 2008;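 active = reconfirmed compounds whose average cytotoxicity reaches 50% or more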;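 note: 0% = DMSO-treated cells and 100% = wells holding medium but no cells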
# Active calls of the source: *; . = no result given. Only some compounds are listed: those with a hit (about 1.6% of all), similar ones and a draw of the others.
SMILES,Platelet DG rel,PPC-1+TRAIL kill,FLuc inhib CS,FLuc act counter,C8 TRAIL sens,PPC1 cytotox
O=C(N/N=C/c1ccccc1)c1ccco1,-0.1,3.1,.,.,1.0,.
O=C(/C=C/N1CCOCC1)c1cc2ccccc2o1,-6.5,12.0,41.1,0.6,25.1,.
Cc1cc(N/N=C/c2ccc(O)cc2)c2cccc(C)c2n1,-6.7,.,.,.,15.8,.
COc1ccc(C(=O)C(C)OC(=O)C2CC3CCCC(C2)C3=O)cc1 (stereo not drawn),.,.,.,.,2.9,.
CCOc1ccc(NC(=O)c2ccccc2O)cc1,14.0,68.2*,87.4*,0.1,58.5*,64.1*
CC(=O)c1cccc(NC(=O)C2Cc3c(-c4ccco4)ccnc3O2)c1 (stereo not drawn),.,.,.,.,-0.5,.
OCCNCC(O)Cn1ccc2ccccc21 (stereo not drawn),-0.5,7.8,-9.3,1.1,-0.9,6.4
O=C(/C=C/Nc1cccc([N+](=O)[O-])c1)c1ccco1,4.7,.,.,.,12.3,.
CCOc1ccc(OCc2cccc(C(=O)O)c2)cc1,6.0,58.9*,92.8*,0.1,83.7*,58.5*
N/C(=N\OC(=O)C12CC3CC(CC(C3)C1)C2)c1cccnc1,-2.0,5.1,27.0,0.7,9.2,.
COc1ccc(N/C(=N\c2nc(C)cc(C)n2)NC(C)=O)cc1OC,1.9,8.5,-3.0,1,-0.9,.
COc1cccc(-c2cnc3c(NC(C)=O)cc(-c4cccc(C(=O)NCCO)c4)cn23)c1,.,.,.,.,8.9,.
CC(C)Cn1c(SCC(=O)NCc2ccc(Cl)cc2)nnc1-c1cccc(S(=O)(=O)N2CCOCC2)c1,11.9,0.3,-4.5,1,-1.1,1.4
COC(=O)C[C@H]1CC[C@@H](NC(=O)Nc2ccc(C(F)(F)F)cc2)[C@@H](CO)O1,.,.,.,.,-6.8,.
C/C(=N/NC(=O)c1ccccn1)c1ccc(O)cc1,12.3,6.9,.,.,16.1,.
CC1Cc2ccccc2N1S(=O)(=O)c1cnc(Cl)c(Cl)c1 (stereo not drawn),-0.5,49.9,.,.,-4.1,45.0
CC[C@@H]1Cc2[nH][nH]c(=O)c2[C@@H](c2ccc(Cl)cc2)O1,.,.,.,.,-5.5,.
Cc1ccc(/C=C/C(=O)c2ccc(N3CCOCC3)cc2)s1,44.7,79.8*,94.5*,0.1,73.0*,77.7*
O=C(O)CCC(=O)Nc1ccc(SSc2ccc(NC(=O)CCC(=O)O)cc2)cc1,2.0,.,.,.,4.6,.
Fc1ccccc1-c1ccc(/C=N/Nc2nc3ccccc3[nH]2)o1,18.4,79.8*,93.3*,0.1,78.8*,77.7*
COc1cc(N)ccc1NC(=O)c1cccs1,.,-1.2,2.0,1,1.2,4.1
CCCCCCCCN1C(=O)[C@H](CC(=O)N2CCCC2)C[C@@]2(C(=O)OC)CC(C)(C)CC=C12,.,.,.,.,1.1,.
COc1c2ccccc2nn1C(C)C,.,.,.,.,11.5,.
COc1ccc(-c2cc(C(=O)N3CCN(c4ccccn4)CC3)c3ccccc3n2)cc1,0.5,51.2*,80.5*,0.2,58.5*,52.7*
C/C(=N\N1C(=O)c2ccccc2NC1c1ccccc1)c1ccccc1O (stereo not drawn),3.2,48.0,-0.9,1,69.9*,42.3
SMILES,Platelet DG rel,PPC-1+TRAIL kill,FLuc inhib CS,FLuc act counter,C8 TRAIL sens,PPC1 cytotox
CN(C)c1ccc(Nc2nc(-c3cccnc3)cs2)cc1,18.5,70.3*,78.2*,0.2,67.0*,67.8*
O=C(CCN1C(=O)NC2(CCCC2)C1=O)Nc1ccc(Sc2ccc(Br)cc2)cc1,.,.,.,.,9.0,.
CCc1nc2ccc(C(=O)NCCCn3ccnc3)cn2c1N(C)C(=O)c1cccc(OC)c1,.,.,.,.,-2.8,.
CC(=O)c1sc2c(c1OC(=O)c1ccc(Cl)cc1Cl)c(=O)n(-c1ccccc1)c(=S)n2-c1ccccc1,6.9,29.1,.,.,14.6,23.4
O=C(Nc1nc(=O)c2ccccc2s1)c1ccccc1,0.7,26.2,59.8*,0.4,34.2,32.9
COc1ccc(OCC(=O)N/N=C(\C)c2cccs2)cc1,4.5,15.4,.,.,-11.1,.
CC(C)CNS(=O)(=O)c1cc(C(=O)OCC(=O)c2ccc3c(c2)OCCO3)c(Cl)cc1Cl,-1.2,19.1,5.8,0.9,-5.2,.
CCc1ccc(/C=N/NC(=O)c2ccccn2)cc1,43.6,72.5*,.,.,82.4*,71.1*
O=C(Nc1ccc(F)c(Cl)c1)Nc1nnc([C@@H]2O[C@H](CO)[C@@H](O)[C@H]2O)s1,.,.,.,.,-9.6,.
Cc1ccc(NC(=O)N2CCc3ccccc32)cc1,33.5,66.8*,89.5*,0.1,62.6*,64.6*
COc1cccc(C(C(=O)NC2CCCC2)N2CCN(c3ncccc3C#N)CC2)c1OC (stereo not drawn),.,.,.,.,10.5,.
COc1ccc(NC(=O)CSc2nnnn2C2CCCC2)cc1S(=O)(=O)N1CCOCC1,.,.,.,.,-4.7,.
Cn1c2ccc(Cl)cc2c2nc3ccccc3nc21,10.7,6.3,-3.8,1,5.6,21.1
COc1cc(Cl)ccc1OC1(C)CCN(Cc2c(F)cccc2F)C1 (stereo not drawn),.,.,.,.,-4.7,.
COc1cccc(CN2CCC(C)(Oc3cccc(Cl)c3)C2)c1OC (stereo not drawn),.,.,.,.,-0.9,.
c1ccc(-c2noc(-c3ccncc3)n2)nc1,26.3,15.1,28.3,0.7,25.0,.
COc1ccc2cc(-c3cc(C(=O)O)c4ccccc4n3)ccc2c1,30.1,96.0*,98.2*,0,94.8*,96.1*
COC(=O)c1ccc(N2C(c3ccsc3)=Cc3cc4c(cc3C2CC(=O)c2ccco2)OCO4)cc1 (stereo not drawn),.,.,.,.,-3.4,.
CCN1C(=O)C(NC(C)=O)c2cc(Br)ccc21 (stereo not drawn),-2.2,17.6,-6.4,1.1,-7.1,.
Cc1nc(-c2ccccc2)sc1C(=O)NN,-11.4,15.0,-6.8,1.1,-1.8,14.4
Nc1cccc(-c2nc3ccc(N)cc3s2)c1,76.2*,74.1*,93.0*,0.1,69.8*,71.6*
CCOC(=O)C1=C(CC)Nc2ccccc2N=C1NC(=O)c1cc(C)on1,.,.,.,.,-6.3,.
CC(C)(C)c1ccc(C(=O)/C=C2\NC(=O)CS2)cc1,14.7,56.0*,89.1*,0.1,85.2*,57.0*
Cc1ccc(-c2cc(C(=O)N3CCOCC3)c3ccccc3n2)o1,.,.,.,.,23.8,.
O=C(/C=C/c1ccc(Br)cc1)c1ccco1,0.9,5.4,18.0,0.8,-1.5,.
CC(=O)Nc1cccc(-c2ccnc3c2CC(C(=O)NCc2cccs2)O3)c1 (stereo not drawn),.,.,.,.,8.9,.
Cc1ccc(Sc2ncnc3onc(C)c23)c(C)c1,.,-0.9,-6.2,1.1,-2.4,8.4
Cc1ccc(-c2nc3n(n2)Cc2ccccc2-3)cc1,18.1,74.8*,92.3*,0.1,86.3*,73.9*
COc1ccc([C@H]2CN(c3ccc(OC)cc3)C(=O)[C@@H]2CC(=O)Nc2ccccc2)cc1,.,.,.,.,1.4,.

# Compound activity from PubChem.
